In the library only some 3% were active in any assay of this set; here they are far more common.
NPY-Y1 antag = NPY-Y1 (human) receptor antagonism; P25929; HEK293-CNG Y1 cells, membrane potential fluorescence; NPY at EC95, then isoproterenol; inhibition, % at 3.6 µM; 200,000 compounds, 1% hits; AID 1040;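 active = inhibition above the campaign mean inhibition of all tested compounds plus 3 SD, cut at about 20% in these data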;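 also: 0% = DMSO wells given NPY plus isoproterenol and 100% = isoproterenol alone without NPY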
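Benchmarks – high control isoproterenol alone, low control NPY with isoproterenol · Material – HEK293 Y1/CNG channel cell line · Times – dye 3 h, compound 60 min room temperature, stimulation 45 min · Probe or stimulus – NPY (25 nM), isoproterenol (1 µM), Ro 20-1724 (25 µM) · Evaluation – % inhibition of NPY effect · Signal – fluorescence, membrane potential probe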
Hsp70 activator = transcriptional activators of Hsp70. 200,000 compounds, 0.04% hits. activation, % at 10 µM. HeLa Hsp70 promoter luciferase reporter, luminescence; scaled: vehicle 0, proteasome-inhibitor control 100%;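 active = activation above the mean across all tested compounds plus 3 SD, cutoff set per campaign, cut at about 5.5% in these data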;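 also: 100% = MG132 at 30 µM as the positive control and 0% = DMSO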
NPY-Y1 PAM-ag = human NPY-Y1 potentiation or agonism, primary screen; P25929; NPY-Y1 expressing cells, potentiator/agonist activation; activation, % at 3.6 µM; 220,000 compounds, 0.37% hits; in the data active = activation above about 33%, passing the limit was not always enough;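 also: cells stimulated with NPY at EC10 then isoproterenol at EC100; 0% = low agonist plus stimulus and 100% = saturating agonist plus stimulus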
NPY-Y2 PAM-ag = potentiates or activates human NPY-Y2 receptor; P49146; cells expressing NPY-Y2, potentiator/agonist read-out; activation, % at 3.6 µM; 220,000 compounds, 0.45% hits; AID 1359; in the data active = activation above about 27%;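 also: cells stimulated with NPY near EC25 plus isoproterenol at EC100; 0% = vehicle plus submaximal agonist and 100% = vehicle plus saturating agonist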
Target sequence (P49146 whole entry, looked up): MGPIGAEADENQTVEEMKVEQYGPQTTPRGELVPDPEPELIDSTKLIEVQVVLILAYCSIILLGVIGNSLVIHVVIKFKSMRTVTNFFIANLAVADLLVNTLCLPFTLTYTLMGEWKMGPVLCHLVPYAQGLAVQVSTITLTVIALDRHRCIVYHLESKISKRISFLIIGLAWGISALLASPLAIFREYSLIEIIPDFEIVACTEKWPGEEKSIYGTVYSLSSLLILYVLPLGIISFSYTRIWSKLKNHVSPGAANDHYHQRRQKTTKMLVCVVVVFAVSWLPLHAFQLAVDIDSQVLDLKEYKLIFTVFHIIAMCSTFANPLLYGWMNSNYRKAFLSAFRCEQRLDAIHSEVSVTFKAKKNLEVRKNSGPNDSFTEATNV
NPY-Y2 antag = antagonists of human neuropeptide Y receptor Y2 | inhibition, % at 2.7 µM | NPY-Y2 expressing cells, antagonist mode | 140,000 compounds, 0.99% hits; in the data active = inhibition above about 17%;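 also: 0% = vehicle with agonist challenge and 100% = reference antagonist with challenge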
Wee1 degr inh = inhibitors of human Wee1 degradation. 220,000 compounds, 1.2% hits. P30291. reporter increase, % at 5 µM. HeLa Luc-Wee1K328M stability, luciferase luminescence; 100% = proteasome inhibitor MG132 effect;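 active = activation above the mean of all tested compounds plus 3 SD, set per screening run, cut at about 8.8% in these data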;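 also: cells exposed to compound for 20 h before luminescence read; 0% = DMSO alone and 100% = MG132 at 30 µM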
* marks the source's active call; other numbers are inactive results; · = no result shown.

SMILES	NPY-Y1 antag	Hsp70 activator	NPY-Y1 PAM-ag	NPY-Y2 PAM-ag	NPY-Y2 antag	Wee1 degr inh
CCN(CC)S(=O)(=O)c1ccc(NC(=O)Cn2c(=O)sc3ccccc32)cc1	-2	0	1	4	-2	9.2*
COCCCNC(=O)CNC(=S)N(Cc1ccc(F)cc1)C1CCCCC1	1	0	22	-22	-3	10*
CCCCN1C(=O)Nc2ccccc2S1(=O)=O	-1	0	7	-9	1	-4
COc1cc(/C=C(/C#N)C(=O)NCCc2c[nH]c3ccccc23)ccc1OCc1ccccc1F	6	0	4	-9	0	1
Cc1c[nH]c2cccc(OCC(O)CNC(C)(C)C)c12 (stereo not given)	-18	0	109*	104*	0	4
Cc1cc(C)cc(N(CCC#N)C(=O)CSC2=Nc3ccccc3C3CC=NN23)c1 (stereo not given)	11	2	-19	-20	·	9.9*
CC(=O)Nc1ccccc1NC(=O)C/C(C)=N/NC(=O)c1ccncc1	-2	0	-17	-8	·	9.3*
C/C(CC(=O)NC(C)(C)C)=N\NC(=O)COc1ccc(C)cc1Br	-2	-1	0	2	·	9.5*
CCN(CC)C(=S)SC1=CCS(=O)(=O)C1	1	0	-3	-7	·	10*
COc1ccc(C(O)c2coc3ccc(O)c(CN(C)C)c23)cc1 (stereo not given)	-21	0	107*	100*	3	-2
CCOC(=O)CSc1nnc(-c2ccc(S(=O)(=O)NCc3cccs3)cc2)o1	-17	0	91*	88*	3	-1
COc1ccc(CCN(Cc2nc(-c3ccccc3)no2)Cc2nc(-c3ccccc3)no2)cc1OC	4	0	5	4	3	-1
O=C(CN(c1cccc(C(F)(F)F)c1)S(=O)(=O)c1ccc(Cl)c([N+](=O)[O-])c1)NCc1ccccc1	-10	0	81*	61*	-1	3
CCS(=O)(=O)Nc1ccc(C2=NN(C(=O)c3ccco3)C(c3cccc(F)c3)C2)cc1 (stereo not given)	-6	0	35	35*	·	2
CN(Cc1ccccc1)CC(O)COc1ccc(CNCCCOc2cccnc2)cc1 (stereo not given)	11	0	-27	-32	·	8.9*
COC(=O)c1ccccc1NC(=O)c1ccc(COc2ccc3c(c2)CCC3)cc1	0	0	-11	5	9	2
COc1ccc(NC(=O)CN2CCCCC2)cc1	7	3	-18	-4	1	1
CSc1nnc(CSc2cc(C)nc(N(C)C)n2)o1	10	0	-14	-5	5	-1
O=S(=O)(Nc1ccc(S(=O)(=O)Nc2ccccc2)cc1)c1ccccc1	1	0	5	-11	1	9.2*
O=S(=O)(Cc1ccccc1Cl)NCCOc1ccccc1	-3	0	5	9	1	9.0*
COCC(=O)n1nc(-c2ccccc2)nc1NCc1cccs1	-6	0	3	6	·	14*
O=C1/C(=C/c2ccncc2)CCc2ccccc21	·	·	-7	11	·	2
COc1cc(C=O)ccc1Oc1cnccn1	-3	0	-1	-24	·	-2
Cc1ccc(C#CC[N+]2(CC#Cc3ccc(C)cc3)CCCCC2)cc1	27*	0	-31	-4	20*	-2
O=C(Cn1nnc(-c2ccccc2)n1)NCc1ccco1	-3	1	-27	-19	3	0
CCCN1CNc2c(c(=O)[nH]c(=S)n2CCc2ccccc2)C1	2	0	3	1	·	-1
